This is an account of results in paper PMC6044864 (ACS Omega, 2017).

One data set has as its system bacteria. The following applies: cited from earlier work.
The next data set deals with Candida albicans cells. Conditions: cited from earlier work.
Another data set relates to human erythrocytes. Conditions: cited from earlier work.
The next data set concerns HeLa cells. The following applies: cited from earlier work.
Data set [1] concerns Trichosporon beigelii cells. The following applies: cited from earlier work.
The next data set can be described thus: Photodegradation. In kind it is physicochemical. Conditions: photostability; 10 μmol·L^–1 in 60% ACN/H2O/0.09% TFA; laser 440 nm; 0 to 50 min. In outline: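 Test compound was irradiated in solution at room temperature with a pulsed 10 Hz laser at 440 nm for 50 min. UV/vis absorption spectra were recorded before irradiation and every 5 min. Absorbance maximum at 440 nm was plotted against time, and the change was taken as the difference between initial and final readings.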

Regarding “TAT peptide (47-58): carboxyl-free analogue of TAT(47-57)-NH2”, in the data set with bacteria, the “Growth inhibition of bacteria” value was “inhibit the growth”. For the same substance, the “Growth inhibition of Candida albicans cells” value with Candida albicans cells is given as “inhibit the growth”. In addition, in the data set on human erythrocytes, the Hemolytic effect result is given as “without hemolytic effect”. In addition, the “Cell penetration and nuclear localisation” value with HeLa cells is “penetrate, and localize in the nucleus”; in data set [1], “penetrate, and localize in the nucleus”.

For 5(6)-carboxyfluorescein [FAM], in “Photodegradation”, the “Difference of absorbance at 440 nm in 50 min of exposure to light” value was 0.022.
